Results published in ChEMBL document CHEMBL2407047, “Molecular design, synthesis and biological evaluation of 1,4-dihydro-4-oxoquinoline ribonucleosides as TcGAPDH inhibitors with trypanocidal activity” (Bioorg Med Chem Lett, 2013).
pIC50, pKi: −log10 of the molar value.

Tests used:
[1] = molecular target: T1, Glyceraldehyde-3-phosphate dehydrogenase, glycosomal (Trypanosoma cruzi, UniProt P22513); assay: Inhibition of Trypanosoma cruzi glycosomal GAPDH
In short: (§1)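 Enzyme assays were run by isothermal titration calorimetry (ITC), probing the GAPDH NAD+ cosubstrate site and the active site. Affinity is reported as apparent Ki. Mode of inhibition was judged from how NAD+ and G3P KM and Vmax respond. Kinetic models were compared by second-order Akaike's information criterion.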

[2] = Selectivity index, ratio of C57BL/6 mouse spleen cells to trypomastigotes forms of Trypanosoma cruzi Tulahuen infected in monkey LLC-MK2 cells; assay type: toxicity, cell-based; settings: read-out: Selectivity Index
Trypanosoma cruzi = assay: Trypanocidal activity against trypomastigotes forms of Trypanosoma cruzi Tulahuen infected in monkey LLC-MK2 cells after 24 hrs by beta-galactosidase reporter assay; assay type: functional
[3] = Cytotoxicity against C57BL/6 mouse spleen cells after 24 hrs using propidium iodide by flow cytometry; assay type: cell-based
In short: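 Spleen cells were isolated from C57BL/6 mice by mechanical dissociation. They were incubated with compound at 5·10⁶ cells mL⁻¹ for 24 h at 37 °C under 5% CO2, then stained with 10 µg mL⁻¹ propidium iodide and analysed by flow cytometry. Two experiments were run in duplicate; mean plus standard deviation is reported.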

[4] = molecular target: T1, Glyceraldehyde-3-phosphate dehydrogenase, glycosomal; assay: Non-competitive inhibition of Trypanosoma cruzi glycosomal GAPDH active site by ITC method; settings: read-out: Ki(app); in short: as §1
[5] = molecular target: T1, Glyceraldehyde-3-phosphate dehydrogenase, glycosomal; assay: Competitive inhibition of Trypanosoma cruzi glycosomal GAPDH NAD+ binding site by ITC method; settings: read-out: Ki(app); in short: as §1
Saccharomyces cerevisiae = assay: Cytotoxicity against Saccharomyces cerevisiae by FUN-1 fluorescence assay; assay type: organism-based; settings: in vivo
In short: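 Log-phase S. cerevisiae (CBMAI 0194) was grown in LB with 2% glucose and 10 mmol L⁻¹ acetate buffer, pH 5, at 37 °C. Cells were resuspended in NaHEPES pH 7.2 at 10⁷ cells mL⁻¹ and stained with FUN-1 (working solution 200 µmol L⁻¹) for 30 min, with or without compound, in 0.6% DMSO. Fluorescence (excitation 485 nm; emission 530/620 nm) was read every 10 min for 1 h at 37 °C. Viability was taken from the red/green ratio.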

T1 sequence (P22513 whole entry): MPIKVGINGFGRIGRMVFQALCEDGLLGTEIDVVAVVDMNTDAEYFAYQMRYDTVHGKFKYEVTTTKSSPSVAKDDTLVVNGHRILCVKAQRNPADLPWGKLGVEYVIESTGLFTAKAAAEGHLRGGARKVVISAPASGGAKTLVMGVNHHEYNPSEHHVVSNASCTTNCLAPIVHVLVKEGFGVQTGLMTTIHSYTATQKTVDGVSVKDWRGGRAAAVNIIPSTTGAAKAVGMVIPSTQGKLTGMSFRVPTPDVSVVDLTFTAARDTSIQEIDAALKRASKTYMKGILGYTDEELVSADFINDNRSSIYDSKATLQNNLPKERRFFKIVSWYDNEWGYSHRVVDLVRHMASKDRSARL

| Compound | pKi [4] | pKi [5] | selectivity ratio [2] | Activity (Trypanosoma cruzi) [µmol/L] | Activity [3] [µmol/L] | other results |
| --- | --- | --- | --- | --- | --- | --- |
| CCOC(=O)c1cn([C@@H]2O[C@H](COC(=O)c3ccccc3)[C@@H](OC(=O)c3ccccc3)[C@H]2OC(=O)c2ccccc2)c2ccc(Cl)cc2c1=O |  |  |  |  |  | pIC50 [1]: 4.39 |
| O=C(O)c1cn([C@@H]2O[C@H](CO)[C@@H](O)[C@H]2O)c2cc(Br)ccc2c1=O | 3.82 | 4.80 | > 27 | 18 | > 500 |  |
| Cc1ccc2c(=O)c(C(=O)O)cn([C@@H]3O[C@H](CO)[C@@H](O)[C@H]3O)c2c1 |  | 4.77 |  |  |  |  |
| O=C(O)c1cn([C@@H]2O[C@H](CO)[C@@H](O)[C@H]2O)c2ccc(Br)cc2c1=O |  | 4.53 |  |  |  | Activity (Saccharomyces cerevisiae): Toxic |
| Cc1ccc2c(c1)c(=O)c(C(=O)O)cn2[C@@H]1O[C@H](CO)[C@@H](O)[C@H]1O |  | 4.24 |  |  |  |  |
| O=C(Cn1ccnc1[N+](=O)[O-])NCc1ccccc1 [BENZNIDAZOLE] |  |  | > 26 | 19 | > 500 |  |

Second part, led by results:

| pKi [4] | pKi [5] | Compound | selectivity ratio [2] | Activity (Trypanosoma cruzi) [µmol/L] | Activity [3] [µmol/L] | other results |
| --- | --- | --- | --- | --- | --- | --- |
| 3.52 | 4.73 | COc1ccc2c(c1)c(=O)c(C(=O)O)cn2[C@@H]1O[C@H](CO)[C@@H](O)[C@H]1O | 1 | >500 | > 500 |  |
| 3.98 | 4.23 | COc1ccc2c(=O)c(C(=O)O)cn([C@@H]3O[C@H](CO)[C@@H](O)[C@H]3O)c2c1 |  |  |  | Activity (Saccharomyces cerevisiae): Toxic |
|  | 4.49 | O=C(O)c1cn([C@@H]2O[C@H](CO)[C@@H](O)[C@H]2O)c2ccc(Cl)cc2c1=O |  |  |  |  |
